This is an account of results in ChEMBL document CHEMBL1134739, “Synthesis, biological activity and comparative analysis of DNA binding affinities and human DNA topoisomerase I inhibitory activities of novel 12-alkoxy-benzo[c]phenanthridinium salts” (Bioorg Med Chem Lett, 2001).

Experiment [1] relates to HT-29. Nature of the experiment: (§1) Compound was tested for cytotoxicity against HT-29 human solid tumor cell line. The format is functional.
Experiment [2] deals with MCF7. Nature of the experiment: Compound was tested for cytotoxicity against MCF-7 human solid tumor cell line; NA=Not active. The format is functional, cell-based. In a few lines: (§2)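 MTT assay on adherent solid tumor lines. Drug added 24 h after plating at nine concentrations, then 72 h growth with drug. MTT (2.5 mg/mL solution in PBS) added for 3 h, medium aspirated, formazan dissolved in DMSO, absorbance read at 570 nm. IC50 taken from dose/inhibition curves.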

For experiment [3], the system named is Nucleic Acid. Nature of the experiment: Compound was tested for its binding affinity towards poly(AT). The format is nucleic-acid assay. The procedure, abridged:
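Double-stranded poly(dA-dT)·poly(dA-dT) concentration set using a molar extinction coefficient of 13,900 M^-1 cm^-1. Binding was followed by recording UV–vis spectra.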

Experiment [4] deals with Nucleic Acid. Description: Compound was tested for its binding affinity towards calf thymus DNA. The format is nucleic-acid assay. The note with it: Bos taurus. In a few lines:
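Calf thymus DNA concentration set using a molar extinction coefficient of 13,200 M^-1 cm^-1. Binding was followed by recording UV–vis spectra.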

Experiment [5] has as its system Nucleic Acid. Description: Compound was tested for its binding affinity towards poly(GC). The format is nucleic-acid assay. In a few lines: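 Double-stranded poly(dG-dC)·poly(dG-dC) concentration set using a molar extinction coefficient of 13,200 M^-1 cm^-1. Binding was followed by recording UV–vis spectra.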
The test system of experiment [6] is A549. Nature of the experiment: (§3) Compound was tested for cytotoxicity against A-549 human solid tumor cell line. The class given is functional, cell-based. In a few lines:
(§4)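 MTT assay: drugs added 24 h after plating at nine concentrations; cells grown 72 h with drug, then MTT (2.5 mg/mL solution in PBS) added for 3 h. Formazan dissolved in DMSO, absorbance read at 570 nm. IC50 taken from dose/inhibition curves.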

In experiment [7] the test system is Caov-3 cell line. Nature of the experiment: Compound was tested for cytotoxicity against CaOv3 human solid tumor cell line; NA=Not active. The format is functional, cell-based. In a few lines:
as §2

The subject of experiment [8] is MCF7. Nature of the experiment: (§5) Compound was tested for cytotoxicity against MCF-7 human solid tumor cell line. The format is functional.
For experiment [9], the system named is A549. Described as §3. The format is functional.
Experiment [10] has as its system Caov-3 cell line. Description: (§6) Compound was tested for cytotoxicity against CaOv3 human solid tumor cell line. The class given is functional. The procedure, abridged:
as §4

Experiment [11] relates to Caov-3 cell line. The description is as §6. The class given is functional, cell-based. The procedure, abridged:
as §4

The subject of experiment [12] is HT-29. Described as §1. The class given is functional, cell-based. The procedure, abridged: as §4
In experiment [13] the test system is MCF7. The experiment is described as §5. The format is functional, cell-based. The procedure, abridged:
as §4

Molecules are shown by their SMILES.

As usually defined, the IC30 is the concentration at which the effect reaches the 30% level. Low readings indicate greater potency, high ones weaker potency. In general, IC50 refers to the concentration that inhibits the measured activity by half. The compound `CCOc1cc2c3cc(OC)c(OC)cc3c[n+](C)c2c2cc(OC)c(OS(C)(=O)=O)cc12.CS(=O)(=O)[O-]` came in with an IC30 in [1] of 1000 nM. Besides, the IC50 result in experiment [2] is “Not Active”; in experiment [6] it was 500 nM; in [7] it was “Not Active”. Besides, the K in experiment [3] was 50000 M⁻¹; in experiment [4] it was 250000 M⁻¹; in experiment [5], 53000 M⁻¹.
Consider `CCOc1cc2c3cc(OC)c(OC)cc3c(C)[n+](C)c2c2cc(OC)c(OC)cc12`, for which the IC30 in [1] is 9000 nM; in experiment [8] it was 1000 nM; in experiment [9], 10000 nM; in [10], 10000 nM. Besides, the K stood at 700000 M⁻¹ in experiment [3], 700000 M⁻¹ in experiment [4] and 50000 M⁻¹ in experiment [5].
In the case of `COc1cc2c(ccc3c4cc(OC)c(OC)cc4c[n+](C)c23)cc1O` [FAGARONINE], the K in experiment [3] turned out to be 1e+06 M⁻¹; in [4] it was 1e+06 M⁻¹; in experiment [5] it was 1.1e+06 M⁻¹. For the same compound, the values for the IC50 in experiment [11], in experiment [6] and in experiment [13] were 500 nM, 100 nM and 4000 nM, respectively. Also, the 30% effect level in experiment [12] (IC30) was put at 9000 nM.
Consider `CCOc1cc2c3cc(OC)c(OC)cc3c[n+](C)c2c2cc(OC)c(OC)cc12`, for which the K in [3] was 2.5e+06 M⁻¹; in experiment [4] it was 250000 M⁻¹; in experiment [5], 100000 M⁻¹. Moreover, the IC30 is 2000 nM in experiment [12] and 500 nM in [10]. Also, the IC50 amounted to 80 nM in experiment [6] and 2000 nM in experiment [13].
In the case of `CCOc1cc2c3cc(OC)c(OC)cc3c[n+](C)c2c2cc(OC)c(O)cc12.[I-]`, the half-maximal inhibitory concentration (IC50) result in [2] and in experiment [7] was “Not Active” throughout. For the same compound, the K in experiment [3] was found to be 300000 M⁻¹; in experiment [4], 250000 M⁻¹; in experiment [5], 60000 M⁻¹. The compound also had an IC30 in experiment [12] of 5000 nM.
